≈ marks a conversion by molar mass, not a printed value. Calls of active or inactive are those of the source. The calls are words filed in the database; no cut-off is given here.
Tests used:
[1] = system: Aspergillus pseudoglaucus; assay: Antimicrobial activity against Eurotium repens at 50 ug/disk by agar diffusion assay; format: functional, organism-based
Outline: (§1)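 Agar diffusion assay with discs loaded at 50 µg/disk, run against the bacteria, fungi and the green microalga Chlorella fusca.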

[2] = Cytotoxicity against human HM02 cells; format: functional
Outline: (§2)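 Cytotoxicity tested on HM02 gastric adenocarcinoma, HepG2 hepatocellular carcinoma and MCF7 breast adenocarcinoma lines following NCI standards.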

[3] = Antioxidant activity assessed as inhibition of FeSO4-induced lipid peroxidation at 8 uM by TBARS assay; format: functional
Outline: (§3)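 Linolenic acid methyl ester oxidized under FeSO4 catalysis in 50 mM phosphate buffer pH 7.2 at 50 °C. BHT in ethanol added to stop further oxidation. TBARS developed with trichloroacetic and thiobarbituric acid, 60 °C for 30 min. Read A532 minus A600 background. % inhibition calculated versus uninhibited control, with blank and sample-blank corrections.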

[4] = Antioxidant activity assessed as inhibition of FeSO4-induced lipid peroxidation at 33 uM by TBARS assay; format: functional; outline: as §3
[5] = system: Radical scavenging activity; assay: Antioxidant activity assessed as DPPH radical scavenging activity at 23 uM after 30 mins; format: functional
Outline: (§4)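 Samples in EtOH (100 µL) mixed with 25 µL of 1 mM DPPH in EtOH plus 75 µL EtOH, then shaken briefly. Kept 30 min at room temperature in the dark. Absorbance read at 517 nm. % scavenging calculated against control, with blank and sample-blank corrections.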

[6] = ABTS radical scavenging activity assessed as trolox equivalents by TEAC assay; format: physicochemical
Outline: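 ABTS radical cation made by passing ABTS in PBS through manganese dioxide, then filtered (0.2 µm). Diluted in 5 mM PBS pH 7.4 to A734 0.700 and preincubated 2 h at room temperature. 1 mL radical mixed with 200 µL ethanolic sample, vortexed 30 s, centrifuged. A734 of lower phase read exactly 2 min after mixing. PBS and ethanol blanks included. Trolox standards used; value is mM Trolox equivalent to 1.0 mM compound.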

[7] = system: Radical scavenging activity; assay: Antioxidant activity assessed as DPPH radical scavenging activity at 58 uM after 30 mins; format: functional; outline: as §4
Escherichia coli = assay: Antimicrobial activity against Escherichia coli at 50 ug/disk by agar diffusion assay; format: functional, organism-based; outline: as §1
[8] = system: Radical scavenging activity; assay: Antioxidant activity assessed as DPPH radical scavenging activity at 6 uM after 30 mins; format: functional; outline: as §4
[9] = Antioxidant activity assessed as inhibition of FeSO4-induced lipid peroxidation at 16 uM by TBARS assay; format: functional; outline: as §3
MCF7 = assay: Cytotoxicity against human MCF7 cells; format: functional; outline: as §2
Microbotryum violaceum = assay: Antimicrobial activity against Microbotryum violaceum at 50 ug/disk by agar diffusion assay; format: functional, organism-based; outline: as §1
[10] = Antioxidant activity assessed as inhibition of FeSO4-induced lipid peroxidation at 82 uM by TBARS assay; format: functional; outline: as §3
Priestia megaterium = assay: Antimicrobial activity against Bacillus megaterium at 50 ug/disk by agar diffusion assay; format: functional, organism-based; outline: as §1
[11] = system: Radical scavenging activity; assay: Antioxidant activity assessed as DPPH radical scavenging activity at 12 uM after 30 mins; format: functional; outline: as §4
[12] = biological target: Human immunodeficiency virus type 1 reverse transcriptase (Human immunodeficiency virus 1) (UniProt Q72547); assay: Inhibition of HIV1 reverse transcriptase at 66 ug/ml by ELISA
Outline: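 HIV-1 RT activity inhibition measured by ELISA with the test compound at 66 µg/mL.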

Mycotypha microspora = assay: Antimicrobial activity against Mycotypha microspora at 50 ug/disk by agar diffusion assay; format: functional, organism-based; outline: as §1
[13] = Superoxide radical scavenging activity assessed as trolox equivalents by photochemiluminescence assay
Outline: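 Photochemiluminescence with luminol acting as photosensitizer and detection reagent, generating superoxide. Mix of 2.29 mL reagent 1 (solvent/diluent), 200 µL buffer reagent, 25 µL photosensitizer and 10 µL sample in ethanol or Trolox standard in water. Antioxidant capacity taken from the integral under the curve and expressed as Trolox equivalents.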

HepG2 [14] = assay: Cytotoxicity against human HepG2 cells at 10 ug/ml; format: functional; conditions: read-out: GI
HepG2 [15] = assay: Cytotoxicity against human HepG2 cells; format: functional; outline: as §2
[16] = Antioxidant activity assessed as inhibition of FeSO4-induced lipid peroxidation at 164 uM by TBARS assay; format: functional; outline: as §3
[17] = system: Radical scavenging activity; assay: Antioxidant activity assessed as DPPH radical scavenging activity at 115 uM after 30 mins; format: functional; outline: as §4
[Chlorella] fusca = Antimicrobial activity against 'Chlorella' fusca at 50 ug/disk by agar diffusion assay; format: functional, organism-based; conditions: Scenedesmus fuscus; outline: as §1
[18] = system: Radical scavenging activity; assay: Antioxidant activity assessed as DPPH radical scavenging activity at 230 uM after 30 mins; format: functional; outline: as §4

Compound | Activity [1] | GI50 [2] | LC50 [2] | TGI [2] | inhibition [3] | inhibition [4] | Activity [5] | Activity [6] | Activity [7] | Activity (Escherichia coli) | Activity [8] | inhibition [9] | GI50 (MCF7) | LC50 (MCF7) | TGI (MCF7) | Activity (Microbotryum violaceum) | inhibition [10] | Activity (Priestia megaterium) | Activity [11] | Activity (Mycotypha microspora) | other results
C/C(=C/CC/C(C)=C/CC/C(C)=C/C(=O)C/C(C)=C/Cc1cc(O)cc(C)c1O)CO | inactive | 2.3 mg/L (≈ 5.39 µM) | > 10 mg/L | 7.4 mg/L (≈ 17.3 µM) | 10.6% | 32.1% | 25.1% | 0.09 mmol/L | 64.8% | inactive | 8% | 14.8% | 2.2 mg/L (≈ 5.16 µM) | > 10 mg/L | 5.1 mg/L (≈ 12 µM) | inactive | 67.2% | inactive | 12.3% | inactive | Activity [12]: inactive; Activity [13]: 0.59 mmol/L; inhibition of growth at 10 µg/mL (HepG2 [14]): 86%; GI50 (HepG2 [15]): 7.1 mg/L (≈ 16.6 µM); LC50 (HepG2 [15]): > 10 mg/L; TGI (HepG2 [15]): > 10 mg/L; inhibition [16]: 73.7%; Activity [17]: 96.1%; Activity ([Chlorella] fusca): inactive; Activity [18]: 96.4%
C/C(=C/CC/C(C)=C/CC/C(C)=C\C(=O)C/C(C)=C/Cc1cc(O)cc(C)c1O)CO | inactive | 1.8 mg/L (≈ 4.22 µM) | > 10 mg/L | 6 mg/L (≈ 14.1 µM) | 12% | 31.5% | 31.2% | 0.09 mmol/L | 80.1% | inactive | 9.1% | 18.3% | 1.8 mg/L (≈ 4.22 µM) | > 10 mg/L | 4 mg/L (≈ 9.38 µM) | inactive | 69.8% | inactive | 15.2% | inactive | Activity [12]: inactive; Activity [13]: 0.51 mmol/L; inhibition of growth at 10 µg/mL (HepG2 [14]): 87%; GI50 (HepG2 [15]): 6.8 mg/L (≈ 15.9 µM); LC50 (HepG2 [15]): > 10 mg/L; TGI (HepG2 [15]): > 10 mg/L; inhibition [16]: 73.4%; Activity [17]: 96%; Activity ([Chlorella] fusca): inactive; Activity [18]: 96.7%
C/C(=C/C(=O)C/C(C)=C/Cc1cc(O)cc(C)c1O)CC/C=C(\C)Cc1cc(C)co1 | inactive | 0.9 mg/L (≈ 2.13 µM) | 4.6 mg/L (≈ 10.9 µM) | 2 mg/L (≈ 4.73 µM) | 16.4% | 38.9% | 22.1% | 0.28 mmol/L | 56.7% | inactive | 5.9% | 25.2% | 0.9 mg/L (≈ 2.13 µM) | 3.6 mg/L (≈ 8.52 µM) | 1.7 mg/L (≈ 4.02 µM) | inactive | 66.6% | inactive | 11% | inactive | Activity [13]: 0.79 mmol/L; GI50 (HepG2 [15]): 1.7 mg/L (≈ 4.02 µM); LC50 (HepG2 [15]): > 10 mg/L; TGI (HepG2 [15]): 5 mg/L (≈ 11.8 µM); inhibition [16]: 74.6%; Activity [17]: 95.7%; Activity ([Chlorella] fusca): inactive; Activity [18]: 95.8%
